Compound activity deposited in PubChem by several laboratories.
Sampled rows, rich in hits. Any-hit rate of the full collection: about 1.9%.
DSG3 Ab inh – inhibitors of pemphigus antibody binding to DSG3, primary screen, biochemical, bead-based, flow cytometry, scFv-GFP. Desmoglein-3 (Homo sapiens), P32926. DSG3-coupled beads, scFv-anti-DSG3-GFP binding; active compounds read low. binding (percent of control), % at 10 µM. 0.48% of 310,000 active;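 active = binding more than 3 SD below its plate's average and above zero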;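 also: hits lower antibody fragment binding to DSG3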
Rce1 inh – yeast Rce1p protease inhibitors, primary screen, biochemical, fluorescence, cell-free homogeneous; yeast membranes, quenched prenylated peptide cleavage fluorescence; calls only; 0.27% of 290,000 active; AID 2563, 2010;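 active = fall in fluorescence gain of 50% or more versus controls, with final raw signal at or below 3038400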
Target sequence (Q03530 whole entry, looked up): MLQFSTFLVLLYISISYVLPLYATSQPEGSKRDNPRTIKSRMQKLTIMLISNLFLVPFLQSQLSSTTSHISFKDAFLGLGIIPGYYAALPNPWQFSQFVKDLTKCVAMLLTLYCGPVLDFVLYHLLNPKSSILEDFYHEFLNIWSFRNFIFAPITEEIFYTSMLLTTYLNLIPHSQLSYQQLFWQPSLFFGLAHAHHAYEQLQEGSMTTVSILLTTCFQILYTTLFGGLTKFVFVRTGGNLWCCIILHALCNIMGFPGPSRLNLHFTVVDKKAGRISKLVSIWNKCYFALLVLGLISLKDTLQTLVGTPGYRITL
TbMetRS inhib – T. brucei MetRS inhibitors, primary screen, biochemical, luminescence | 0.4% of 360,000 active | inhibition, % at 11.9 µM | methionyl-tRNA synthetase (Trypanosoma brucei brucei) | purified T. brucei MetRS, ATP depletion, Kinase-Glo luminescence;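 active = inhibition above a per-plate cutoff of the control wells' mean inhibition plus 3 SD, cut at about 5.5% in these data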
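Material: parasite MetRS enzyme / Replication: singlicate, one well per compound / Signal: luminescence of leftover ATP / Schedule: 2 h aminoacylation at 25 °C after 15 min preincubation / Medium: HEPES-MgCl2-KCl buffer plus DTT, spermine, BSA, pyrophosphatase / Doses: 11.9 µM single point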
NadD inh – inhibitors of S. aureus NadD, primary screen, biochemical, colorimetric, uHTS | Nicotinate-nucleotide adenylyltransferase NadD (Staphylococcus aureus N315) | AID 602399, 2012 | purified NadD enzyme, colorimetric absorbance read-out | 0.78% of 360,000 active | inhibition, % at 20 µM; in the data active = inhibition above about 26%
HCV core dimer – inhibitors of HCV core protein dimerization, primary screen, biochemical, TR-FRET, high-throughput; inhibition, % at 5 µM; TR-FRET GST/Flag-core106 dimerization, 1536-well; 0.33% of 300,000 active;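 active = inhibition above the mean of all tested compounds plus 3 SD, set per screening campaign, cut at about 45% in these data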
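test system = GST/Flag-tagged HCV core106 proteins | probe or stimulus = Eu donor and XL665 acceptor anti-tag antibodies | times = compound-protein-antibody incubation 4 h at 22.5 °C | signal = TR-FRET, excitation 340 nm, emission 617 and 671 nm | measure = percent inhibition of core106 dimerization signal | controls = wells lacking GST-core106 and wells with excess unlabelled core106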
Hits are given with their value; n = inactive; u = inconclusive; x = no result shown; + = active, no number.

SMILES	DSG3 Ab inh	Rce1 inh	TbMetRS inhib	NadD inh	HCV core dimer
C/C=C\C=C\C(=O)Nc1cccc(C2=NOC3(C2)C[C@H](C(N)=O)N(C(=O)c2ccccc2C(=O)c2ccccc2)C3)c1 (some centres not stated)	x	n	x	x	50
O=C(C1=C[C@@H]2[C@H]3C(=O)N(c4cccc(Cl)c4)C(=O)[C@H]3[C@@H](C(=O)c3ccc(Cl)cc3)N2C=C1)c1ccccc1	n	n	n	57	n
O=C(COC(=O)c1ccc(Cl)cc1[N+](=O)[O-])NC(=O)c1ccccc1	49	n	n	n	n
CSc1cccc(NS(=O)(=O)c2ccc(-c3coc(C)n3)cc2)c1	3.0	n	n	n	n
O=C1c2ccccc2-c2onc3c(N4CCN(CCO)CC4)cc(N4CCN(C(=O)c5ccco5)CC4)c1c23	n	n	n	n	n
Cc1ccc(NC(=O)CC2S/C(=N/N=C/c3ccco3)NC2=O)cc1Cl (configuration not stated)	n	n	n	n	n
Cc1cc(O)c(-c2cc(C(=O)NCCc3ccc(S(N)(=O)=O)cc3)[nH]n2)cc1C	n	n	n	n	n
O=C(Cn1c(=S)[nH]c2ccccc2c1=O)N1CCc2ccccc2C1	n	n	n	n	n
CCCn1c(SCC(=O)NC2CC2)nnc1-c1ccccn1	n	n	n	n	n
CCOC(=O)c1c(NC(=O)CSc2ncn[nH]2)sc(C(=O)N(C)C)c1C	n	n	n	n	n
CCOC(=O)C1=C(C)N=c2s/c(=C\c3ccc(OC(C)=O)cc3)c(=O)n2C1/C=C/c1ccccc1 (configuration not stated)	n	n	n	n	n
COC(=O)c1ccc(NS(=O)(=O)c2ccc3c(c2)n(C)c(=O)n3C)cc1	76	n	n	n	n
Oc1c(N=NC(=S)Nc2ccccc2F)c2ccccc2n1Cc1ccccc1	n	n	n	n	n
COc1ccc(C(CC(=O)NCc2ccco2)c2ccc(F)cc2)cc1 (configuration not stated)	31	n	n	n	n
N#Cc1ccccc1S(=O)c1ccccc1C(=O)Nc1ccccc1 (configuration not stated)	n	n	n	n	n
CC(C)(C)NC(=O)COC(=O)c1c2c(nc3ccccc13)CCC2	n	n	n	n	53
O=C(N=Nc1c(O)[nH]c2ccc(Br)cc12)c1cc(-c2cccs2)nc2ccccc12	n	n	n	44	x
COc1cccc(Oc2ccc(N/C=C/C(=O)C(C)(C)C)cc2)c1	n	n	n	n	n
CCN(CC)CCNC(=O)c1cc2c(-c3ccc(Cl)cc3)nn(C)c2s1	n	n	n	n	n
CSc1nc(NCC(C)O)c2c3c(sc2n1)CN(C)CC3 (configuration not stated)	n	+	n	n	n
O=C(CCC(=O)c1cccs1)Nc1ccc(F)c(F)c1F	n	n	n	n	52
C/C=C/C=C/C(=O)Nc1cccc(C2=NOC3(C2)C[C@H](C(N)=O)N(C(=O)CC(c2ccccc2)c2ccccc2)C3)c1 (some centres not stated)	x	n	x	x	48
OCCN1CCN(C2Cc3cc(Cl)ccc3Sc3ccc(Cl)cc32)CC1 (configuration not stated) (tested in a mixture with another compound)	n	n	n	n	n
Fc1ccc(/C=N/N2CCOCC2)c(F)c1	n	n	n	n	n
O=C(NCc1ccco1)c1ccc(S(=O)(=O)N2CCOCC2)cc1	u	n	n	n	48
SMILES	DSG3 Ab inh	Rce1 inh	TbMetRS inhib	NadD inh	HCV core dimer
C/C(=N\NC(=S)NC1CCCCC1)c1ccccc1	83	n	n	n	n
CCN(CC)C(=O)c1[nH]cnc1C(=O)Nc1ccccc1	n	x	n	n	x
COc1ccc(OCC(=O)Nc2cccc(-c3nc4ccccc4o3)c2)cc1	n	n	n	n	n
O=C(COC(=O)c1cc2c(s1)CCC2)Nc1ccc(F)cc1	n	x	n	n	50
Cc1nc(-c2ccc(S(=O)(=O)Nc3cccc(Cl)c3)cc2)co1	59	n	n	n	n
Cc1c(NS(=O)(=O)c2cccc(C(=O)NCc3ccccc3)c2)c(=O)n(-c2ccccc2)n1C	n	n	n	n	n
CCN(CC)S(=O)(=O)c1ccc(/C=C/C(=O)OCC#N)cc1	n	n	n	n	n
